# Measured values as given in ChEMBL document CHEMBL2150875, “1-Aryl-4-nitro-1H-imidazoles, a new promising series for the treatment of human African trypanosomiasis” (Eur J Med Chem, 2011).
# What was measured:
# [1] = tested on: Trypanosoma brucei rhodesiense; assay: Antiparasitic activity against Trypanosoma brucei rhodesiense STIB900 bloodstream forms assessed as reduction in cell viability after 70 hrs by alamar blue assay; type: functional, organism-based
# [2] = tested on: L6; assay: Cytotoxicity against in rat L6 cells assessed as reduction in cell viability after 70 hrs by alamar blue assay; type: cell-based; conditions: L6, 70 h
# How it was run: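 L-6 rat skeletal myoblasts seeded at 4×10^4/mL. 37 °C, 5% CO2, 70 h, then resazurin viability read by fluorescence after 2–4 h. IC50 from sigmoidal inhibition curves.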
# [3] = tested on: Lymphocyte; assay: Genotoxicity in human lymphocytes assessed as micronucleated binucleate cells level at 5 ug/mL incubated for 20 hrs measured post 28 hrs recovery in absence of rat liver S9 fraction (reference value: 0.4%); type: toxicity, cell-based
# How it was run: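 Cultures were PHA-stimulated pooled female donor whole-blood lymphocytes, grown 48 h at 37 °C before treatment, with cytochalasin-B 6 µg/mL added at treatment. Without S9, exposure was 20 h with 28 h recovery. With rat S9, exposure was 3 h with 45 h recovery. Micronucleated binucleate cells were scored at 1000 per replicate on Giemsa-stained slides.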
# [4] = tested on: Lymphocyte; assay: Genotoxicity in human lymphocytes assessed as micronucleated binucleate cells level at […] incubated for 20 hrs measured post 28 hrs recovery in absence of rat liver S9 fraction (reference value: 0.3%); type: toxicity, cell-based
# [5] = Redox potential of the compound assessed as one electron redox potential by pulse radiolysis method; type: physicochemical
# [6] = tested on: Lymphocyte; assay: Genotoxicity in human lymphocytes assessed as micronucleated binucleate cells level at 0.03 ug/mL incubated for 24 hrs measured under no recovery condition in absence of rat liver S9 fraction (reference value: 0.50%); type: toxicity, cell-based
# [7] = Trypanosoma brucei, STIB900, 70 h, read-out: IC50
smiles,measurement,setting,value
O=[N+]([O-])c1cn(-c2c(F)cccc2F)cn1,IC50,[1],Not Active
O=[N+]([O-])c1cn(-c2ccccc2Br)cn1,IC50,[1],Not Active
O=[N+]([O-])c1cn(-c2ccc(Cl)cc2Cl)cn1,IC50,[1],Not Active
O=[N+]([O-])c1cn(-c2cc(Cl)ccc2Cl)cn1,IC50,[1],Not Active
Nc1nc(N)nc(Nc2ccc([As]3SCC(CO)S3)cc2)n1 (configuration not stated) [MELARSOPROL],IC50,[2],1.3 mg/L
O=[N+]([O-])c1cn(-c2ccc(F)cc2F)cn1,IC50,[1],Not Active
COc1ccc(-n2cnc([N+](=O)[O-])c2)cc1OC,IC50,[1],Not Active
COc1ccc(-n2cnc([N+](=O)[O-])c2)c(OC)c1,IC50,[1],Not Active
O=[N+]([O-])c1cc[n+]([O-])c2ccccc12 [4-NITROQUINOLINE-1-OXIDE],Activity,[3],3.5%
same,Activity,[4],4.8%
CSc1ccc(OCc2ncc([N+](=O)[O-])n2C)cc1 [FEXINIDAZOLE],IC50,[2],> 90 mg/L
same,IC50,[1]; [7],2.57 µM
same,Activity,[5],-511 mV
Cc1ccc(-n2cnc([N+](=O)[O-])c2)c(C)c1,IC50,[1],Not Active
O=[N+]([O-])c1cn(-c2ccccc2Cl)cn1,IC50,[1],Not Active
NCCCC(N)(C(=O)O)C(F)F (configuration not stated) [EFLORNITHINE],IC50,[2],12 mg/L
same,IC50,[1]; [7],3.8 µM
Cc1ccc(-n2cnc([N+](=O)[O-])c2)c(Br)c1,IC50,[1],Not Active
O=[N+]([O-])c1cn(-c2ccc3c(c2)OCO3)cn1,IC50,[2],> 90 mg/L
same,IC50,[1]; [7],0.94 µM
Cc1ncc([N+](=O)[O-])n1CCO [METRONIDAZOLE],Activity,[5],-516 mV
CC[C@]1(O)C[C@@H]2CN(CCc3c([nH]c4ccccc34)[C@@](C(=O)OC)(c3cc4c(cc3OC)N(C)[C@H]3[C@@](O)(C(=O)OC)[C@H](OC(C)=O)[C@]5(CC)C=CCN6CC[C@]43[C@@H]65)C2)C1 [VINBLASTINE],Activity,[6],6.06%
